Experimental data: ChEMBL document CHEMBL4842338, “System-oriented optimization of multi-target 2,6-diaminopurine derivatives: Easily accessible broad-spectrum antivirals active against flaviviruses, influenza virus and SARS-CoV-2” (Eur J Med Chem, 2021)
Activity calls are given as the source filed them. The calls are words filed in the database; no cut-off is given here.

Assays:
[1] = Selectivity index, ratio of CC50 for human A549 cells to IC50 for Influenza A Puerto Rico/8/34/H1N1 infected in human A549 cells; format: toxicity, cell-based; details: read-out: Selectivity Index
Summary of the method: (§1)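 MDCK or A549 cells (2.5 × 10⁵/well) infected with A/Puerto Rico/8/34 H1N1 for 1 h at 37 °C, then washed. Compound (0.5–20 μM) added in 2% FBS medium for 24 h, with DMSO final ≤0.2%. Virus in supernatants read by hemagglutination. CC₅₀ by MTT (2 × 10⁴ cells/well, same concentrations, 24 h, absorbance 570 nm). SI = CC₅₀/IC₅₀.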

Influenza A virus [2] = assay: Antiviral activity against Influenza A Puerto Rico/8/34/H1N1 infected in human A549 cells assessed as inhibition of viral replication after 24 hrs by hemagglutination assay; format: functional, organism-based; details: A/Puerto Rico/8/1934(H1N1), A549, 24 h
A549 = assay: Cytotoxicity against human A549 cells assessed as reduction in cell viability measured after 24 hrs by MTT assay; format: cell-based; details: a549, 24 h
Huh-7 = assay: Cytotoxicity against human Huh-7 cells assessed as reduction in cell viability by Celltiter-Glo luminescent cell viability assay; format: cell-based; details: huh-7
Summary of the method: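 Compound-exposed cells assessed by CellTiter-Glo luminescence versus DMSO control; CC50 from dose-response.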

dengue virus type 2 = assay: Antiviral activity against Dengue virus serotype 2 New Guinea C infected in pre-seeded Huh-7 cells assessed as inhibition of viral replication incubated for 72 hrs by immunodetection based secondary yield reduction assay; format: functional, organism-based; details: Dengue virus, New Guinea C, Huh-7, 72 h; read-out: IC50
[3] = Selectivity index, ratio of CC50 for human Huh-7 cells to IC50 for Dengue virus serotype 2 New Guinea C infected in pre-seeded Huh-7 cells assessed as inhibition of viral replication incubated for 72 hrs by immunodetection based secondary yield reduction assay; format: toxicity, cell-based; details: read-out: Selectivity Index
Zika virus = assay: Antiviral activity against Zika virus H/PF/2013 infected in pre-seeded Huh-7 cells assessed as inhibition of viral replication incubated for 72 hrs by immunodetection based secondary yield reduction assay; format: functional, organism-based; details: H/PF/2013, Huh-7, 72 h
[4] = Selectivity index, ratio of CC50 for human Huh-7 cells to IC50 for Zika virus H/PF/2013 infected in pre-seeded Huh-7 cells assessed as inhibition of viral replication incubated for 72 hrs by immunodetection based secondary yield reduction assay; format: toxicity, cell-based; details: read-out: Selectivity Index
West Nile virus = assay: Antiviral activity against West Nile virus lineage 1 (Italy/2009) infected in pre-seeded Huh-7 cells assessed as inhibition of viral replication incubated for 48 hrs by immunodetection based direct yield reduction assay; format: functional, organism-based; details: West Nile virus, lineage 1 (Italy/2009), Huh-7, 48 h; read-out: IC50
[5] = Selectivity index, ratio of CC50 for human Huh-7 cells to IC50 for West Nile virus lineage 1 (Italy/2009) infected in pre-seeded Huh-7 cells assessed as inhibition of viral replication incubated for 48 hrs by immunodetection based direct yield reduction assay; format: toxicity, cell-based; details: read-out: Selectivity Index
Summary of the method: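 Direct yield reduction in Huh7 cells (7000/well), infected with 50 TCID₅₀ of DENV or ZIKV, or 25 TCID₅₀ of WNV. Adsorption 1 h at 37 °C, then virus removed and serial compound dilutions added. Incubated 72 h (DENV, ZIKV) or 48 h (WNV). Viral antigen immunodetected on the monolayer. IC₅₀ by non-linear regression, mean of three experiments. SI = CC₅₀ (Huh7, CellTiter-Glo luminescence)/IC₅₀.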

[6] = Antioxidant activity assessed as inhibition of ABTS radical scavenging activity at 10 uM to 1 mM measured after 10 mins; format: functional
Summary of the method: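 ABTS radical solution diluted in ethanol (1:100) to A734 0.70; 3.0 mL mixed with 30 μL sample in DMSO at 10 μM–1 mM; A734 read after exactly 10 min; ascorbic acid reference; % scavenging = (A0−As)/A0×100.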

MDCK = assay: Cytotoxicity against MDCK cells assessed as reduction in cell viability measured after 24 hrs by MTT assay; format: cell-based, Canis lupus familiaris; details: dog, mdck, 24 h
Influenza A virus [7] = assay: Antiviral activity against Influenza A Puerto Rico/8/34/H1N1 infected in MDCK cells assessed as inhibition of viral replication measured in supernatants of infected cells after 24 hrs by hemagglutination assay; format: functional, organism-based; details: A/Puerto Rico/8/1934(H1N1)
[8] = Selectivity index, ratio of CC50 for MDCK cells to IC50 for Influenza A Puerto Rico/8/34/H1N1 infected in MDCK cells; format: toxicity, cell-based; details: dog, read-out: Selectivity Index; summary of the method: as §1
[9] = Inhibition of Dengue virus 2 […] RNA dependent RNA polymerase incubated for 10 mins by picogreen staining based fluorescent analysis (Rvb= 0.27+/-0.03 uM); design: species or system dengue virus type 2
[10] = Inhibition of full length Dengue virus 2 NS5 RNA dependent RNA polymerase incubated for 10 mins by picogreen staining based fluorescent analysis (Rvb= 0.32+/-0.05 uM); design: species or system dengue virus type 2
[11] = Inhibition of full length ZIKA virus NS5 RNA dependent RNA polymerase incubated for 10 mins by picogreen staining based fluorescent analysis (Rvb= 1+/-0.2 uM)
[12] = Inhibition of DENV NS5-MTase domain using GpppA2'OMe-RNA74 as a substrate incubated for 30 mins by filter binding assay; design: species or system dengue virus type 2
Summary of the method: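 MTase (1 μM) incubated with increasing inhibitor in 40 mM Tris-HCl pH 7.5, 5 mM DTT, 10 μM AdoMet ([3H]-labelled), 0.5 μM GpppA2′OMe-RNA74 substrate, 30 °C for 30 min; stopped in ice-cold 100 μM AdoHcy; DEAE filter binding, scintillation counting.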

[13] = Inhibition of full length ZIKV NS5-MTase domain using 7MeGpppAC4 as a substrate incubated for 30 mins by filter binding assay; design: species or system Zika virus
[14] = target: Src (Proto-oncogene tyrosine-protein kinase Src) (Homo sapiens, UniProt P12931); assay: Inhibition of human recombinant N terminal His6 tagged full length Src assessed as residual activity at 5 uM using KVEKIGEGTYGVVYK as a substrate in the presence of NP-40 incubated for 10 mins by scintillation counting analysis relative to control; details: probe KVEKIGEGTYGVVYK, read-out: Activity
Summary of the method: (§2)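 Compounds at fixed 5 μM; 10–50 ng kinase, substrate and NP-40/BSA per supplementary table, 10 μL at 30 °C for 10 min in low-binding tubes. Reactions spotted on filter, dried, scintillation counted. Mean ± SD of two independent experiments.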

[15] = target: Abl (Tyrosine-protein kinase ABL1) (Homo sapiens, UniProt P00519); assay: Inhibition of human recombinant N terminal His6 tagged Abl (27 to end residue) assessed as residual activity at 5 uM using KKGEAIYAADFA-NH2 as a substrate in the presence of NP-40 incubated for 10 mins by scintillation counting analysis relative to control; details: probe KKGEAIYAADFA-NH2, read-out: Activity; summary of the method: as §2
[16] = target: Fyn (Tyrosine-protein kinase Fyn) (Homo sapiens, UniProt P06241); assay: Inhibition of human recombinant N terminal His6 tagged full length Fyn assessed as residual activity at 5 uM using […] as a substrate in the presence of NP-40 incubated for 10 mins by scintillation counting analysis relative to control; details: probe […], read-out: Activity; summary of the method: as §2
[17] = target: PIK3CA (Phosphatidylinositol 4,5-bisphosphate 3-kinase catalytic subunit alpha isoform) (Homo sapiens, UniProt P42336); assay: Inhibition of human full length PIK3CA assessed as residual activity at 5 uM using PI:PS (1:3) as a substrate incubated for 10 mins by scintillation counting analysis relative to control; details: full length PIK3CA enzyme, probe PI:PS (1:3), read-out: Activity
Summary of the method: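 Radiometric kinase reaction with 10–50 ng enzyme and compound fixed at 5 μM, 10 μL at 30 °C for 10 min. Reactions spotted on filter and counted by scintillation. Residual activity is the mean ± SD of two independent experiments.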

CDK9/cyclin T1 = CDK9/cyclin T1 (Homo sapiens, UniProt P50750); assay: Inhibition of human full length CDK9/ His-tagged cT1 assessed as residual activity at 5 uM using CDKtide as a substrate in the presence of BSA incubated for 10 mins by scintillation counting analysis relative to control; format: protein-complex assay; details: full length CDK9/His-tagged cyclin T1 complex, probe CDKtide, read-out: Activity; summary of the method: as §2
Sequence of CDK9/cyclin T1 (O60563 whole entry): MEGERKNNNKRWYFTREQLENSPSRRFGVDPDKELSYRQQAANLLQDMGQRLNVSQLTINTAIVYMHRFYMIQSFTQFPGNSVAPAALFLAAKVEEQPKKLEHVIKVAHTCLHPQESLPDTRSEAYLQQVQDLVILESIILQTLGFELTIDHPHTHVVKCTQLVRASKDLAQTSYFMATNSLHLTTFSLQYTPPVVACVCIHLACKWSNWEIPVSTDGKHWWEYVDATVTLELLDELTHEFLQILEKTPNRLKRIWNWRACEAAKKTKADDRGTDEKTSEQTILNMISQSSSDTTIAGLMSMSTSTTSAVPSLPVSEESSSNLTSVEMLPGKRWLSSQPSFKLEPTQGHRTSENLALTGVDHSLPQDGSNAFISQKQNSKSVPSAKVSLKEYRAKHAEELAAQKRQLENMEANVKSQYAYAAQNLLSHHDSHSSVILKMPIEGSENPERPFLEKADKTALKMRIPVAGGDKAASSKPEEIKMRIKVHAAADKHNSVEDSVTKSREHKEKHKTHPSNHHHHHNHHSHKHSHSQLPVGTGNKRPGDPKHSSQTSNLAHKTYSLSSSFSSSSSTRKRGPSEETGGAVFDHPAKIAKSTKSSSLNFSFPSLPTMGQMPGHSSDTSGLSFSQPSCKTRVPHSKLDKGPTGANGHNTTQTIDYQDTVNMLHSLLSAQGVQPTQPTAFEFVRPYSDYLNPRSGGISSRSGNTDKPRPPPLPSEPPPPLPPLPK
Sequence of CDK9/cyclin T1 (P50750 whole entry): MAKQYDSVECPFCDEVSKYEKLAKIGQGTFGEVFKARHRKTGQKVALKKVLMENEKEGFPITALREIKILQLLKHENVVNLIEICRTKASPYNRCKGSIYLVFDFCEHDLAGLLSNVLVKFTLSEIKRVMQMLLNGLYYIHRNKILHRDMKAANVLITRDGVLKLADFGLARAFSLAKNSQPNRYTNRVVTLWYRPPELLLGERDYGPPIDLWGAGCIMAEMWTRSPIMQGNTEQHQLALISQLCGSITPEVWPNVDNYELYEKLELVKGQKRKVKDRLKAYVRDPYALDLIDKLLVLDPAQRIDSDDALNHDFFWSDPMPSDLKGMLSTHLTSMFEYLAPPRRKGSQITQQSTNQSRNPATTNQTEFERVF

Sequence of Fyn (Tyrosine-protein kinase Fyn) (P06241 whole entry, canonical isoform): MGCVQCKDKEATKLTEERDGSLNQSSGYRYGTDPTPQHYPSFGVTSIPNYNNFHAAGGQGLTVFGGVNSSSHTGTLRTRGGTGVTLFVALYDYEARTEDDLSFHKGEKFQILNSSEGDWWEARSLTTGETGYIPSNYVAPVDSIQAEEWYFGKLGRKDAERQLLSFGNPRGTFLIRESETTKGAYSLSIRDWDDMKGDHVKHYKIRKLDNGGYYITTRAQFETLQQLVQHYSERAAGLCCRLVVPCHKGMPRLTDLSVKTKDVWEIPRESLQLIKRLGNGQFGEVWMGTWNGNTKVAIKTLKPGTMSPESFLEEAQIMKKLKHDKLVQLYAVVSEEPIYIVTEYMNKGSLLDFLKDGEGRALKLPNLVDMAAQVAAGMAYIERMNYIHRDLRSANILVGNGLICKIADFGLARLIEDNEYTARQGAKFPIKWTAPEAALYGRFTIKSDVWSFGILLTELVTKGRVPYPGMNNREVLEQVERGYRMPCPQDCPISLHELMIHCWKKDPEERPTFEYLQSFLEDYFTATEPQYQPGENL
Sequence of Abl (Tyrosine-protein kinase ABL1) (P00519 whole entry): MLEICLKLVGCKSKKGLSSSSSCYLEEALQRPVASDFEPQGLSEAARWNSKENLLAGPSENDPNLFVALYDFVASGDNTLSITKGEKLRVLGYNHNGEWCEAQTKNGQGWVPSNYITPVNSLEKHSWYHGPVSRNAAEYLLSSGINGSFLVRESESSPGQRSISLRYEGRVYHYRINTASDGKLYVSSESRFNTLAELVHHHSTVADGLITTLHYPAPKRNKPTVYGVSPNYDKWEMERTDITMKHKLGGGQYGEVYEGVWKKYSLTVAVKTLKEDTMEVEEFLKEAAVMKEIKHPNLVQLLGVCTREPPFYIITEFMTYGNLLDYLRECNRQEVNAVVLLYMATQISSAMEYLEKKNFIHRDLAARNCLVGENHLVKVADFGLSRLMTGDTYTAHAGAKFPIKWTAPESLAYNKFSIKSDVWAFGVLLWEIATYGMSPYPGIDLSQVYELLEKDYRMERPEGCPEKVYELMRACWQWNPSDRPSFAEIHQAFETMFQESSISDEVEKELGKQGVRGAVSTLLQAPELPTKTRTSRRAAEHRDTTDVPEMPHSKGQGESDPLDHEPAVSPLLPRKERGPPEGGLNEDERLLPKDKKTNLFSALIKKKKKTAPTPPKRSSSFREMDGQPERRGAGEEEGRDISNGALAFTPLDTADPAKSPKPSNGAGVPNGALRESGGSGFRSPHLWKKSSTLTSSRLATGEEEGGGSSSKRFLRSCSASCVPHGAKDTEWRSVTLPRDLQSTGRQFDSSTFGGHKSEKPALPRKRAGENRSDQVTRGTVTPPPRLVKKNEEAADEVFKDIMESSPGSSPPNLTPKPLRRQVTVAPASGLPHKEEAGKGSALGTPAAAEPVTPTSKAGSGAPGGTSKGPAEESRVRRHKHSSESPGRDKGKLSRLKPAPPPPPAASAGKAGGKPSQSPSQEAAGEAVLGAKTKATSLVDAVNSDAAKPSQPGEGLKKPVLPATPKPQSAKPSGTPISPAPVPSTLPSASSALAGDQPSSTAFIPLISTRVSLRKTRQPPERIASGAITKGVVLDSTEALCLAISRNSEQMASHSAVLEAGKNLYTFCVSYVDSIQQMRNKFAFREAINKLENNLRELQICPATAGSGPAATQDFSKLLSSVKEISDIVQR
Sequence of PIK3CA (Phosphatidylinositol 4,5-bisphosphate 3-kinase catalytic subunit alpha isoform) (P42336 whole entry, canonical isoform): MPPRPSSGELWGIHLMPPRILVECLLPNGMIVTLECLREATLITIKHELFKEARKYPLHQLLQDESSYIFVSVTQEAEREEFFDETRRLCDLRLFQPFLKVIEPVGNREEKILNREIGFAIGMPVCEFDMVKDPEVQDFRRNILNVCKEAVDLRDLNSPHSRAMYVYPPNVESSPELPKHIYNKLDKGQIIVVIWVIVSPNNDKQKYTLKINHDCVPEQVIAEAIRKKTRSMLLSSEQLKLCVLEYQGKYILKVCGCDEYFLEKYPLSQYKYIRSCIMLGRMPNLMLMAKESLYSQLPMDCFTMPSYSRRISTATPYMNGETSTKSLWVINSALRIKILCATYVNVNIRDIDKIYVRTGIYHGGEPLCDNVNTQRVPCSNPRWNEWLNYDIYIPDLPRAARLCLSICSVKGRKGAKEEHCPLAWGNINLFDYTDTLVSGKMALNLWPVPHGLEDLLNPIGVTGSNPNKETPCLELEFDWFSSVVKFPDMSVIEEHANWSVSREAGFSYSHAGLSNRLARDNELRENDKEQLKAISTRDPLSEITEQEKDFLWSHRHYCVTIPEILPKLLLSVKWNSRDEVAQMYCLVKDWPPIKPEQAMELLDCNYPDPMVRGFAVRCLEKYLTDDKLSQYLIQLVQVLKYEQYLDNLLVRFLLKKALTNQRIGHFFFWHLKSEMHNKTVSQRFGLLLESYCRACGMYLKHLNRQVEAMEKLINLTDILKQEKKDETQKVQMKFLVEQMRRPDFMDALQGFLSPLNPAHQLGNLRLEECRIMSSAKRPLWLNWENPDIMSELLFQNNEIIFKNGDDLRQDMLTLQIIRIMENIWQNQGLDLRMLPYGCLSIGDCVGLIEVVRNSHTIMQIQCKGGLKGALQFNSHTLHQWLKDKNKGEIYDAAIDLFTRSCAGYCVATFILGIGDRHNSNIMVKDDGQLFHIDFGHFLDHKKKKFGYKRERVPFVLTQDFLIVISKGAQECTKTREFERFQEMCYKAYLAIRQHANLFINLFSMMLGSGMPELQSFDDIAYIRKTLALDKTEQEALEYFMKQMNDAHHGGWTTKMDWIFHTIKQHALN
Sequence of Src (Proto-oncogene tyrosine-protein kinase Src) (P12931 2-536 limits assumed): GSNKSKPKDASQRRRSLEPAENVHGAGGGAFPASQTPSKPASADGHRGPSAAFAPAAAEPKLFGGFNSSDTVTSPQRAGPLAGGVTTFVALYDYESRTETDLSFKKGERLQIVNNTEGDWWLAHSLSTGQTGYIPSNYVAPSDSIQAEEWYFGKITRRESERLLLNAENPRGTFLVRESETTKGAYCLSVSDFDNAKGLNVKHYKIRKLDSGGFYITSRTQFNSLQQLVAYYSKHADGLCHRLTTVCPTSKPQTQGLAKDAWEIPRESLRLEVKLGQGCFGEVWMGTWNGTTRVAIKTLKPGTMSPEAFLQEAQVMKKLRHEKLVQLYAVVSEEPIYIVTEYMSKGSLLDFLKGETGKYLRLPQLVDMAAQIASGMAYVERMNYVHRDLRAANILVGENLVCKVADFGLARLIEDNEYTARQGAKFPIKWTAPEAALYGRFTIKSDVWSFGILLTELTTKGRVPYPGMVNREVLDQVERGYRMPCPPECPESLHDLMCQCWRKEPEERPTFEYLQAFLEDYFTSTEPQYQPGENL

Work on Fc1cccc(NNc2nc(NCCOc3ccccc3)nc3[nH]cnc23)c1 yielded a selectivity ratio [1] of 3.5, an IC50 (Influenza A virus [2]) of 14.9 µM and a CC50 (A549) of 52.4 µM. It also gave a CC50 (Huh-7) of 20 µM, an IC50 (dengue virus type 2) of 3.4 µM and a selectivity ratio at 72 h [3] of 6. The IC50 (Zika virus) was 2400 nM, the selectivity ratio at 72 h [4] was 8 and the IC50 (West Nile virus) was 1100 nM. The selectivity ratio at 48 h [5] was 18, the Activity [6] was “Active” and the CC50 (MDCK) was 136 µM. For the same molecule, the IC50 (Influenza A virus [7]) was 6.3 µM, the selectivity ratio [8] was over 5.3 and the IC50 [9] was over 100 µM. For the same molecule, the IC50 [10] was 153 µM, the IC50 [11] was 105 µM and the IC50 [12] was “Not Active”. The IC50 [13] was “Not Active”, the activity at 10 min, 5 µM [14] was 84% and the activity at 10 min, 5 µM [15] was 67%. It also gave an activity at 10 min, 5 µM [16] of over 98%, an activity at 10 min, 5 µM [17] of 77% and an activity at 10 min, 5 µM (CDK9/cyclin T1) of 88%.
